SENP6 inh: SENP6 protease inhibitors, primary screen, biochemical, luminescence, uHTS | Sentrin-specific protease 6 (Homo sapiens), Q9GZR1 | Recombinant SENP6 catalytic domain, aminoluciferin luminescence | inhibition, % at 10 µM | hit rate 1.8% among 330,000 | AID 2599, 2010;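 active means inhibition above about 50% at the single tested dose, limit read from the data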;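 further: plate controls were DMSO wells with enzyme for no effect and DMSO wells lacking enzyme for full effect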
Target sequence (Q9GZR1 628-1112 limits assumed): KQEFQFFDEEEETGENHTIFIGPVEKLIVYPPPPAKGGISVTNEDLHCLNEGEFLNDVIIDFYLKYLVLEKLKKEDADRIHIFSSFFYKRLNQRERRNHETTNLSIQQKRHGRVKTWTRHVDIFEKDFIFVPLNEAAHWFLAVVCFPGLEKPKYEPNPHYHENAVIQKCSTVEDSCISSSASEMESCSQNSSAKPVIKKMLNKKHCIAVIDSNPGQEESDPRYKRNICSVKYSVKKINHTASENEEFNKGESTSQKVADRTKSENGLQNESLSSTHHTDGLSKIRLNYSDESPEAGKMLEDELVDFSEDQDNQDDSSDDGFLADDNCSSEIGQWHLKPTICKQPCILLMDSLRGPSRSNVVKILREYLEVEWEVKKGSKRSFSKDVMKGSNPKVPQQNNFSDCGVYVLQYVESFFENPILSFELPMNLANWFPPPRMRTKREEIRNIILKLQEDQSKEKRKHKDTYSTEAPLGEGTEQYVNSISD
SENP7 inh: SENP7 protease inhibitors, primary screen, biochemical, luminescence, uHTS; Sentrin-specific protease 7 (Homo sapiens), Q9BQF6; recombinant SENP7, Z-RLRGG-aminoluciferin luminescence, 40 min; inhibition, % at 5 µM; hit rate 1.5% among 330,000;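 active means inhibition above about 50% at the single test dose, limit read from the data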;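 further: plate controls were DMSO with enzyme for no effect and no enzyme buffer wells for full effect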
Apaf1 inhib: inhibitors of human Apaf-1 apoptosome, primary screen, biochemical, DEVD-Rh110 fluorescence, uHTS; Apoptotic protease-activating factor 1 (Homo sapiens), O14727; reconstituted apoptosome caspase-3 activity; inhibition, % at 20 µM; hit rate 0.71% among 330,000; active means inhibition of at least 40% at 20 µM;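 further: plate controls were DMSO wells for no effect and DEVD-CHO caspase inhibitor wells for full effect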
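Material: reconstituted apoptosome with Apaf-1, cytochrome c, caspase-9, procaspase-3, dATP / Buffer or medium: pH 7.5 Hepes buffer with CHAPS, BSA, DTT / Also added: cytochrome c with DEVD-Rh110 / Schedule: compound with Apaf-1, dATP, procaspase-3 30 min, then 50 min reaction, room temperature / Technique: rhodamine 110 fluorescence at Ex 480/Em 540 nm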
SENP8 block-1: SENP8 protease inhibitors, primary screen, biochemical, luminescence; hit rate 1.2% among 330,000; Sentrin-specific protease 8 (Homo sapiens), Q96LD8; AID 2540, 2010; inhibition, % at 10 µM; purified SENP8, Z-RLRGG-aminoluciferin cleavage; in the data active means inhibition above about 50%
SENP1 inh: human SENP1 catalytic domain inhibitors, primary screen, biochemical, FRET, uHTS; recombinant SENP1 catalytic domain, CyPet-SUMO1-YPet FRET cleavage; inhibition, % at 10 µM; hit rate 0.21% among 360,000; Sentrin-specific protease 1 (Homo sapiens), Q9P0U3;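 active means inhibition at least 30% at 10 µM, raw YFP signal under a set limit, fluorescence ratio 0.5 to 1.5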;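 further: 0% = enzyme with DMSO and 100% = no enzyme wells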
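system = hSENP1 catalytic domain, recombinant | reagent = SFCypet-SUMO1-SFYpet substrate at 25 nM | doses = one dose per compound, 10 µM, 0.5% DMSO | incubation = enzyme reaction for 50 min at room temperature, dark | measured by = FRET, CFP and YFP emission | controls = no-enzyme low, enzyme-DMSO high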
SENP8 block-2: human SENP8 protease inhibitors, primary screen, biochemical, fluorescence, Nedd8 protein substrate, uHTS. Sentrin-specific protease 8 (Homo sapiens), Q96LD8. hit rate 0.64% among 360,000. inhibition, % at 20 µM. recombinant SENP8; in the data active means inhibition mostly above about 40%, no sharp cut-off; inactive means mostly below about 27%
SENP8 confirm: SENP8 protease inhibitors, retest, confirmation, biochemical, luminescence, single concentration. hit rate 40% among 6,200. shares compounds with SENP7 inh. inhibition, % at 12.5 µM. Recombinant SENP8, Z-RLRGG-aminoluciferin luminescence, 60 min;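 active means mean inhibition across replicates above about 50%, limit read from the data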
SENP6 conf: SENP6 protease inhibitors, confirmation, biochemical, luminescence, single concentration; recombinant SENP6, Z-RLRGG-aminoluciferin luminescence; shares compounds with SENP7 inh; hit rate 58% among 6,200; inhibition, % at 12.5 µM; AID 488915, 2010
SENP7 conf: SENP7 protease inhibitors, retest, confirmation, biochemical, luminescence, single concentration; recombinant SENP7, Z-RLRGG-aminoluciferin luminescence, 40 min; inhibition, % at 12.5 µM; hit rate 69% among 6,200; shares compounds with SENP7 inh
Casp3 SENP sel: caspase-3 protease inhibitors, confirmation, selectivity assay for SENP inhibitor project, biochemical, single concentration | shares compounds with SENP7 inh | purified caspase-3, Z-DEVD-aminoluciferin luminescence, 60 min | inhibition, % at 12.5 µM | hit rate 60% among 6,200 | AID 488918, 2010;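 active means mean inhibition above about 50%, limit read from the data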;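 further: plate controls were enzyme with DMSO for no effect and wells without caspase-3 for full effect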
Target sequence (P42574 28-227 limits assumed): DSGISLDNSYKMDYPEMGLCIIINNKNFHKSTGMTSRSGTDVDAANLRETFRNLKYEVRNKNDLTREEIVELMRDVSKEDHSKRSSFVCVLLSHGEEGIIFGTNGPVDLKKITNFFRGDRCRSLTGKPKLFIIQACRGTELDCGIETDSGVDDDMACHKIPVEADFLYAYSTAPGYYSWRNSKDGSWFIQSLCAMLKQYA
Luc interf: luminescence interference (SENP counter-screen). inhibition, % at 12.5 µM. hit rate 39% among 6,200. Pre-incubated SENP8/Z-RLRGG-aminoluciferin, luciferase luminescence interference. shares compounds with SENP7 inh. AID 488919;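 active means mean inhibition above about 50% when retested at one dose, limit read from the data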;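 further: plate controls were DMSO wells with completed reaction for no effect and substrate without enzyme for full effect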
An asterisk follows results filed as active. A selection: hits, their analogues and other compounds. The true share with any hit is near 2.9%.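 How the source made its calls, unless noted: active means mean inhibition above about 50% in the one-dose retest (limit read from the data); inactive means the rest.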

How did Cc1oc(-c2ccc3c(c2)OCCO3)cc1C(=O)O do in these assays?
SENP6 inh: 99*; SENP7 inh: 98*; Apaf1 inhib: 0; SENP8 block-1: 97*; SENP1 inh: 2; SENP8 block-2: 6; SENP8 confirm: 98*; SENP6 conf: 101*; SENP7 conf: 104*; Casp3 SENP sel: 99*; Luc interf: 99*

How did COc1ccc2c(c1)CCc1c-2n[nH]c1C(=O)NCCC(C)C do in these assays?
SENP6 inh: 48; SENP7 inh: 60*; Apaf1 inhib: 14; SENP8 block-1: 56*; SENP1 inh: 0; SENP8 block-2: 9; SENP8 confirm: 23; SENP6 conf: 54*; SENP7 conf: 85*; Casp3 SENP sel: 52*; Luc interf: 10

How did Clc1ccsc1-c1ccc2ccccc2n1 do in these assays?
SENP6 inh: 88*; SENP7 inh: 81*; Apaf1 inhib: 8; SENP8 block-1: 67*; SENP1 inh: -7; SENP8 block-2: -176; SENP8 confirm: 12; SENP6 conf: 78*; SENP7 conf: 94*; Casp3 SENP sel: 51*; Luc interf: 29

Results for Cc1ccsc1C=C1C(=O)c2ccccc2C1=O ?
SENP6 inh: 11; SENP7 inh: 69*; Apaf1 inhib: 3; SENP8 block-1: 44; SENP1 inh: 3; SENP8 block-2: 31; SENP8 confirm: 74*; SENP6 conf: 66*; SENP7 conf: 79*; Casp3 SENP sel: 69*; Luc interf: 37

What do the screens show for `CC1Cc2ccccc2N1C(=O)COC(=O)/C=C/c1ccc(F)cc1` (centres undefined)?
SENP6 inh: 7; SENP7 inh: 1; Apaf1 inhib: 22; SENP8 block-1: 1; SENP1 inh: 1; SENP8 block-2: 8

What do the screens show for `CCCOc1ccc(F)cc1-c1cc(C(=O)NCc2ccco2)[nH]n1`?
SENP1 inh: 2; SENP8 block-2: 10

How did Cc1ccc(C(=O)COC(=O)c2cccs2)cc1 do in these assays?
SENP6 inh: 94*; SENP7 inh: 94*; Apaf1 inhib: 14; SENP8 block-1: 87*; SENP1 inh: 1; SENP8 block-2: 11; SENP8 confirm: 93*; SENP6 conf: 92*; SENP7 conf: 99*; Casp3 SENP sel: 92*; Luc interf: 88*

What do the screens show for `Cc1ccccc1NC(=O)c1cc(=O)c2ccccc2o1`?
SENP6 inh: 16; SENP7 inh: 2; Apaf1 inhib: 0; SENP8 block-1: 4; SENP1 inh: 2; SENP8 block-2: 11

Results for O=C(N/N=C/c1ccc(C(F)(F)F)cc1)c1ccc(O)cc1 ?
SENP6 inh: -3; SENP7 inh: 5; Apaf1 inhib: 3; SENP8 block-1: -1; SENP1 inh: 0; SENP8 block-2: 10

Results for Cc1ccc(-n2ncc3c(SCC(N)=O)ncnc32)cc1C ?
SENP6 inh: 44; SENP7 inh: 29; Apaf1 inhib: 4; SENP8 block-1: 57*; SENP1 inh: -2; SENP8 block-2: -116; SENP8 confirm: -26; SENP6 conf: -15; SENP7 conf: 0; Casp3 SENP sel: 7; Luc interf: -6

How did CCOc1ccc2nc(N(CCCN(C)C)C(=O)c3ccc(S(=O)(=O)N4CCCC4)cc3)sc2c1 do in these assays?
SENP6 inh: -4; SENP7 inh: -3; Apaf1 inhib: 12; SENP8 block-1: 7; SENP1 inh: 0; SENP8 block-2: 11

How did CCCc1nc(SCC(=O)N2CCc3ccccc3C2)c2ccccc2n1 do in these assays?
SENP6 inh: -26; SENP7 inh: 98*; Apaf1 inhib: 3; SENP8 block-1: -1; SENP1 inh: -3; SENP8 block-2: 18; SENP8 confirm: 10; SENP6 conf: 11; SENP7 conf: 10; Casp3 SENP sel: 6; Luc interf: 3

What do the screens show for `O=C(O)CCCc1ccc2c(c1)CCc1ccccc1-2`?
SENP6 inh: 50*; SENP7 inh: -14; Apaf1 inhib: 4; SENP8 block-1: 34; SENP1 inh: 1; SENP8 block-2: -29; SENP8 confirm: 77*; SENP6 conf: 76*; SENP7 conf: 88*; Casp3 SENP sel: 68*; Luc interf: 81*

What do the screens show for `CC(/C=C/c1ccc(O)cc1)=N/O`?
SENP6 inh: 91*; SENP7 inh: 85*; Apaf1 inhib: -12; SENP8 block-1: 81*; SENP1 inh: 1; SENP8 block-2: 2; SENP8 confirm: 86*; SENP6 conf: 84*; SENP7 conf: 96*; Casp3 SENP sel: 93*; Luc interf: 86*

How did CCc1ccc(N(C(=O)c2snc(C(N)=O)c2N)C(C(=O)NCC2CCCO2)c2ccco2)cc1 (centres undefined) do in these assays?
SENP6 inh: 3; SENP7 inh: 5; Apaf1 inhib: 17; SENP8 block-1: -4; SENP1 inh: -20; SENP8 block-2: -285

How did O=S(=O)(c1ccccc1F)N1CCN(CCOc2ccccc2)CC1 do in these assays?
SENP6 inh: 8; SENP7 inh: 3; Apaf1 inhib: 4; SENP8 block-1: 3; SENP1 inh: 1; SENP8 block-2: 0

How did O=C1Nc2ccccc2-c2nnnn2C1N1CCC(Cc2ccccc2)CC1 (centres undefined) do in these assays?
SENP1 inh: 4; SENP8 block-2: 17

What do the screens show for `COc1ccc(Cl)cc1C(=O)Nc1nc2ccccc2[nH]1`?
SENP6 inh: 96*; SENP7 inh: 98*; Apaf1 inhib: 16; SENP8 block-1: 90*; SENP1 inh: 1; SENP8 block-2: -310; SENP8 confirm: 83*; SENP6 conf: 91*; SENP7 conf: 102*; Casp3 SENP sel: 96*; Luc interf: 80*

Results for CC(=O)c1cc2ccc(O)cc2oc1=O ?
SENP6 inh: 14; SENP7 inh: 18; Apaf1 inhib: -24; SENP8 block-1: 4; SENP1 inh: -34; SENP8 block-2: -422
